# “And” between values parts separate entries of the source, which are not always exact repeats. Equal values may be shown once. “Also recorded” adds a separate entry of the source. Where no end group is shown, it is not given here.
# Tests used:
# [1] = test system: EGFR; settings: ref [16],[17]; cited from earlier work
# [2] = biological target: EGFR kinase domain (residues 672-998) (Homo sapiens, UniProt P00533); assay: Enzyme-coupled kinase assay, wild type EGFR kinase domain; format: biochemical
# [3] = test system: I682Q EGFR kinase domain; assay: Enzyme-coupled kinase assay, I682Q mutant alone; format: biochemical; settings: 2 μM kinase domain; titration of Peptide C; 500 μM ATP; pH 7.5; room temperature
# In short: (§1)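 Spectrophotometric enzyme-coupled kinase assay using N-terminally His6-tagged EGFR kinase domain (residues 672-998); mutants were made by site-directed mutagenesis and sequence-confirmed. Total kinase domain was 2 μM, with 1 μM of each mutant when paired. The test peptide substrate was titrated with 500 μM ATP in 10 mM MgCl2, 20 mM Tris pH 7.5 at room temperature. Specific rates came from at least triplicates; for pairs, Hill coefficients came from variable-slope log(agonist)-response fits.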
# [4] = test system: V924R EGFR kinase domain; assay: Enzyme-coupled kinase assay, V924R mutant alone; format: biochemical; settings: 2 μM kinase domain; titration of Peptide C; 500 μM ATP; pH 7.5; room temperature
# In short: as §1
# [5] = biological target: I682Q and V924R EGFR kinase domains (Homo sapiens, UniProt P00533, V948R); assay: Enzyme-coupled kinase assay, pair I682Q and V924R; format: biochemical; settings: 1 μM each
# In short: as §1
# [6] = biological target: I682Q/D813N and V924R EGFR kinase domains (Homo sapiens, UniProt P00533, V948R); assay: Enzyme-coupled kinase assay, pair I682Q/D813N and V924R; format: biochemical; settings: I682Q/D813N with V924R, 1 μM each; minimum of three replicates
# In short: as §1
# [7] = biological target: T1, EGFR kinase domain (Homo sapiens, UniProt P00533); assay: Immunoblot analysis of EGFR kinase domain autophosphorylation; format: biochemical; settings: 0-60 μM Peptide C; 800 nM EGFR kinase domain; 500 μM ATP; pH 7.5; 1 minute; room temperature; minimum of three replicates
# [8] = Dynamic light scattering of Peptide C; format: physicochemical; settings: DLS, 25° C
# In short: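 Test peptide at 1 mM, prepared in water, in 20 mM NaCl, or in assay buffer (15 mM Tris pH 7.5, 0.02% v/v polysorbate 20, 20 mM NaCl). DLS was run at 25° C with a 60 mW laser at 15% power and a 90° detection angle. Buffer components were filtered beforehand; the peptide itself was not filtered.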
# [9] = Transmission electron microscopy of Peptide C alone; format: physicochemical; settings: 20, 40 and 80 μM, TEM
# In short: (§2)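 Test peptide at varied concentrations, without or with 2 μM wild-type or I682Q His-tagged EGFR kinase domain (residues 672-998), in 10 mM Tris pH 7.5, 20 mM NaCl, 0.02% v/v polysorbate 20. Samples were incubated about 10 min at room temperature, then adsorbed onto Formvar carbon-coated copper grids. Grids were negatively stained with three applications of 1% w/v uranyl acetate and imaged by transmission electron microscopy.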
# [10] = test system: wild type EGFR kinase domain; assay: Transmission electron microscopy with wild type EGFR kinase domain; settings: TEM
# In short: as §2
# [11] = test system: I682Q EGFR kinase domain; assay: Transmission electron microscopy with I682Q EGFR kinase domain; settings: different concentrations of Peptide C; 2 μM I682Q EGFR kinase domain; TEM
# In short: as §2
# [12] = test system: EGFR; settings: reported value, cited from earlier work
# [13] = biological target: T1, EGFR kinase domain; assay: Radiometric kinase assay of Tail Peptide A phosphorylation; format: biochemical
# In short: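 Buffer was 15 mM Tris pH 7.5, 0.02% v/v polysorbate 20, 10 mM MgCl2. A non-phosphorylatable test peptide (substrate Tyr→Ala) was added at varied concentrations. After 10 min at room temperature, reactions were quenched with 0.5% v/v phosphoric acid, spotted on phosphocellulose filters, washed, and scintillation-counted (four replicate filters).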
# [14] = Peptide C (2 μM EGFR) vs Tyrsub (8 μM EGFR)
compound,measurement,setting,value
protamine,aggregation and activation of EGFR,[1],can aggregate and activate EGFR in an apparently cooperative manner
RAHEEIYHFFFAKKK [Peptide C],"kcat, fold higher than for Tail Peptide A",[2]; Peptide C (2 μM EGFR) vs Tail Peptide A (8 μM EGFR),roughly eight
same,"catalytic efficiency (kcat/KM), fold higher than for Tyrsub",[2]; [14],~760 fold
same,"kcat, fold higher than for Tyrsub",[2]; [14],roughly eight
same,Hill coefficient (nH),"[2]; wild type kinase domain, 2 μM, 500 μM ATP, pH 7.5, room temperature, Hill equation fit, minimum of three replicates",~ 2.8 and ~3
same,activating properties with I682Q alone,[3],entirely abrogated
same,activating properties with V924R alone,[4],entirely abrogated
same,catalysis relative to wild type kinase domain,"[5]; I682Q and V924R combined, 500 μM ATP, pH 7.5, room temperature",about 60%
same,Hill coefficient (nH),"[5]; I682Q with V924R, minimum of three replicates",~ 3.0
same,Hill coefficient (nH),[6],~ 2.5
same,Tyr-845 phosphorylation,[7],increases in a dose-dependent manner
same,Tyr-974 phosphorylation,[7],same dose-dependent increase in phosphorylation
same,Tyr-992 phosphorylation,[7],same dose-dependent increase in phosphorylation
same,aggregation,[8]; 1 mM in 20 mM sodium chloride,aggregation to an intermediate degree between the aqueous solution and the buffered samples
same,aggregation,[8]; 1 mM in water,limited aggregation
same,hydrodynamic radius,"[8]; 1 mM in water, polydisperse distribution",1-10 nm
same,fibril length,"[9]; 10 mM Tris, pH 7.5, 20 mM NaCl, 0.02% polysorbate 20",several hundreds
same,dependence of fibril morphology on concentration,[9],appears to be independent of Peptide C concentration
same,globular aggregates,[9],Globular aggregates closely associated with the fibrils are also observed
same,"small, dispersed EGFR aggregates","[10]; 20 μM Peptide C, 2 μM EGFR kinase domain",also observed
same,"small, dispersed EGFR aggregates","[10]; 80 μM Peptide C, 2 μM EGFR kinase domain",not observed
same,fibrils and globular aggregates with EGFR kinase domain,"[10]; 20 and 80 μM Peptide C, 2 μM EGFR kinase domain, about 10 minutes",forms fibrils in the presence of EGFR; also recorded: Fibrils similar to those formed by Peptide C alone as well as globular aggregates localized near the fibrils are observed
same,fibril edges with EGFR kinase domain,[10]; Peptide C with 2 μM EGFR kinase domain,the fibril edges are less defined; also recorded: appear less crisp
same,appearance with I682Q EGFR kinase domain compared with wild type,[11],appear indistinguishable from wild type
same,Km,"[12]; ref [5],[9]",128 µM
same,"catalytic efficiency, kcat/KM, fold higher than for Tail Peptide A",[12]; ref [9],~ 26 fold
poly-arginine,aggregation and activation of EGFR,[1],can aggregate and activate EGFR in an apparently cooperative manner
CCCCCCCCCCCCC/C=C/[C@@H](O)[C@@H](N)CO [sphingosine],aggregation and activation of EGFR,[1],can aggregate and activate EGFR in an apparently cooperative manner
poly-lysine,aggregation and activation of EGFR,[1],can aggregate and activate EGFR in an apparently cooperative manner
RAHEEIAHFFFAKKK [Peptide C variant],EC50,[13],45 µM

# From paper PMC4048812 (The Biochemical journal, 2013)
